# An excerpt weighted towards active compounds, which were near 3.8% of everything screened.
# HSP90 refold inh – HSP90 refolding inhibition in rabbit reticulocyte lysate. inhibition, % at 5.6 µM. luciferase refolding luminescence, 3 h. actives 0.91% (n = 290,000);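 active = inhibition above the screen-wide mean plus 3 SD, computed separately per campaign, cut at about 16% in these data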;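 note: 0% = DMSO wells and 100% = 60 µM geldanamycin wells; inhibitors lower the luminescence because luciferase stays unfolded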
# HSF1 activator – increases HSF-1 driven luciferase reporter signal. activation, % at 9 µM. NIH3T3-HGL HSF-1 luciferase reporter, MG132, 8 h; 100% = twice DMSO control signal. actives 1.7% (n = 300,000);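 active = mean replicate activation of at least 50% with a set share of replicates each reaching 50%; inconclusive = only one of those two conditions met; inactive = mean below 50% and too few replicates reaching it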;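 note: 0% = median of the neutral control wells and 100% = twice that signal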
# HSF1 inhib – HSF1 inhibition; NIH3T3-HGL HSE-luciferase, MG132-induced, luminescence 8 h; stronger effect = lower value; activity change, negative = inhibition, % at 7.5 µM (by protocol); actives 0.77% (n = 300,000); AID 2098;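 active = more than half of replicate wells show activity change below -50%, luminescence cut by over half; inconclusive = some wells, but at most half, below -50%; inactive = no replicate well below -50%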;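 note: luciferase reports HSF-1 transcriptional activity via heat shock element; 0% = median of DMSO wells and -100% = zero luminescence signal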
# Lipid droplet – hepatic lipid droplet formation modulation | AML12 mouse hepatocytes, oleate lipid droplets, BODIPY imaging | inhibition, % at 6.5 µM | actives 0.4% (n = 240,000);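 active = lipid droplet intensity inhibited by at least 50%, with more than 500 cells counted; inconclusive = wells with under 300 cells, treated as cytotoxic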
#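 System: AML12 hepatocytes (mouse). Probe or stimulus: oleic acid at 100 µM to induce lipid droplet formation. Times: overnight treatment with compound plus oleate. Detection: Image-based BODIPY and DAPI two-channel analysis. Evaluation: percent inhibition of filter-corrected integrated lipid droplet intensity per well.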
# HCV NS3 hel inh – blocks Hepatitis C virus NS3 helicase unwinding; actives 0.56% (n = 290,000); NS3 helicase DNA unwinding, Cy5 molecular beacon fluorescence; inhibition, % at 10.9 µM;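 active = inhibition above the mean of all tested compounds plus 3 SD, set per campaign, cut at about 35% in these data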;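 note: 0% = DMSO wells and 100% = thioflavine S control wells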
#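 Compound dosing – single dose, 10.9 µM nominal final, DMSO 0.8% final · System – NS3 helicase fragment of HCV · Buffer or medium – MOPS pH 6.5, MgCl2, DTT, Tween20, BSA · Signal – Cy5 beacon fluorescence read at start and 1 h · Also added – annealed dual-labelled DNA beacon duplex, ATP-started · Schedule – 1 h at 25 °C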
# The depositor's hits bear a star; u = inconclusive; x = no result given.
SMILES,HSP90 refold inh,HSF1 activator,HSF1 inhib,Lipid droplet,HCV NS3 hel inh
CCOC(=O)c1c(C)[nH]c(C)c1C(=O)COc1ncnc2cc([N+](=O)[O-])ccc12,2,66*,17,5,-2
CC(C)c1nnc(NC(=O)C2CCN(C(=O)c3ccco3)CC2)s1,1,-71,-64*,0,7
COc1cccc(NC(=O)CCSc2nnc3scc(-c4ccccc4)n23)c1,4,-78,-73*,-4,-1
COc1ccc(C)cc1Nc1n[n+](-c2ccccc2)c(-c2ccc(SC)cc2)s1,6,13,6,-2,-30
Cc1cc(C(=O)COc2ccc3ccc(=O)oc3c2)c(C)n1C,-1,3,2,2,2
O=Cc1ccc(-c2cc(Cl)ccc2Cl)[nH]1,-3,16,-1,14,2
COC(Cc1ccccc1N1CCCC1=O)OC,-6,3,-3,-5,2
Cc1ccc(C(=O)NCC(=O)N2CCCC(C(F)(F)F)C2)s1 (stereo not drawn),x,15,7,x,x
CCCCC(=O)/C=C/n1c(=S)oc2ccccc21,0,217*,176,-54,9
Cc1ccc2cccnc2c1NC(=S)NC(=O)c1ccccc1,15,137*,122,-34,-15
Nc1c(-c2ccsc2)cnc2ncnn12,0,64*,31,-1,3
Cc1cccc(/C(N)=N/OC(=O)c2ccoc2C)c1,6,85*,34,-7,9
Cc1ccc(S(=O)(=O)NC2CC(=O)N(c3ccc4c(c3)OCCO4)C2)cc1 (stereo not drawn),x,-5,-2,x,x
Clc1ccccc1OCc1nnc(-c2ccccc2Br)o1,1,49,38,x,-2
C[C@H](NC(=O)c1ccc(Cl)cc1)C(=O)NCCc1ccc(S(N)(=O)=O)cc1,1,1,-4,-3,3
Cc1cccc2[nH]c3c(N4CC=C(c5ccc(F)cc5)CC4)ncnc3c12,5,7,-5,-30,-16
COc1ccc(/C=C/C(=O)O)cc1S(=O)(=O)NCc1ccccc1,-2,-5,-6,-1,11
Cc1cccc(NC(=O)CSc2cc(C)c(C#N)c3nc4ccccc4n23)c1,3,417*,268,-6,2
CC(C)c1ccc(NC(=O)[C@H](NC(=O)[C@@H]2Cc3ccccc3CN2)c2ccccc2)cc1,1,-20,-4,-5,-38
CCOC(=O)c1c(NC(=O)c2cccs2)sc2c1CCN(C(=O)OCC)C2,1,71*,35,2,-5
Fc1ccccc1NC(=S)N/N=C/c1ccccc1Br,16*,-21,-7,12,2
CC(C)CC(=O)N1CCN(Cc2ccc(Br)cc2)CC1,-7,2,-7,-11,12
N#CC(C#N)=C1C=CC=CN1/C(=C\c1ccccc1)C(=O)c1cccs1,2,214*,182,8,-2
CN(C)S(=O)(=O)c1ccc(NC(=O)CN2C(=O)NC3(CCCC3)C2=O)cc1,0,-16,1,37,-7
O=C(Oc1ccc(-c2cnc3ccccc3n2)cc1)c1cc([N+](=O)[O-])ccc1Cl,-2,80*,47,x,-5
SMILES,HSP90 refold inh,HSF1 activator,HSF1 inhib,Lipid droplet,HCV NS3 hel inh
CCOc1cc(/C=C2/C(=O)ON=C2C)ccc1OCc1ccccc1,1,-5,3,-14,5
O=C(CCC1CCCN(C(=O)c2ccncc2)C1)NCc1ccc(F)c(F)c1 (stereo not drawn),-3,41,18,-11,-2
CCOC(=O)N1CCN(CC(O)COC2CC(C)CC(C)(C)C2)CC1 (stereo not drawn),-4,-88,-84*,x,-1
Cc1ccc(SCc2nc(-c3ccncc3)no2)cc1,-2,9,14,2,-9
O=C(Nc1cccc(O)c1)C(=O)Nc1ccccn1,37*,46,29,5,-2
CCc1nc2sc3ccccc3c(=O)c2c(=O)n1Cc1ccc(OC)cc1,3,-64,-65*,1,0
COc1cc(OC)c(N(C)S(=O)(=O)c2cccc(C(=O)Nc3nnc(C4CC4)s3)c2)cc1Cl,3,131*,73,-9,-17
CC(OC(=O)/C=C/c1ccccc1Cl)C(=O)NC1CCCCC1C (stereo not drawn),x,-5,3,x,x
COc1ccc(-c2cc(-c3ccccc3)no2)cc1,x,6,-4,x,x
O=C(COC(=O)c1cccc(S(=O)(=O)N2CCc3ccccc32)c1)Nc1ccc(Cl)cn1,1,30,17,-1,-5
Cc1ccc(N2C=Nc3ccc(C)c4nc(C)cc2c34)cc1,-3,-8,0,4,0
COc1ccc(Cl)cc1Nc1nc(-c2sc(NC(=O)CC(C)C)nc2C)cs1,5,-53,-39,x,1
O=C(CC(=O)c1ccccc1O)c1ccc(F)cc1,2,75*,38,18,-3
Cn1cc([N+](=O)[O-])c(C(=O)Nc2ccc(-c3nc4ccccc4o3)cc2)n1,1,285*,281,-3,0
CCc1ccc(C(=O)NC(=S)Nc2ccc3c(c2)OCCO3)cc1,-2,24,18,-28,0
O=C1c2ccccc2C(=O)N1CCOc1ccccc1Br,-1,99*,44,2,-15
CCc1ccc(C(=O)Cc2cc3cccc(OC)c3oc2=O)cc1,-8,80*,36,-37,3
O=C(CSc1c2c(nc3cc(Cl)ccc13)CCCC2)NCCCN1CCOCC1,0,189*,141,21,-20
c1coc(CNc2c3c(nc4ncnn24)CCCC3)c1,-4,-8,2,x,-1
Cc1ccc(NC(=O)c2sc3ncn(CC(=O)N4CCOCC4)c(=O)c3c2C)c(Br)c1,-1,78*,36,-11,0
Cc1ccccc1SCCNC(=O)c1ccccc1Br,1,u,34,-4,-13
CCOc1cccc(/C=C2\NC(=S)N(c3ccccc3)C2=O)c1O,0,102*,82,8,-7
CCN(c1ccccc1)S(=O)(=O)c1ccc(Cl)c(C(=O)N(CC2CCCO2)C2CCS(=O)(=O)C2)c1 (stereo not drawn),-2,-64,-58*,1,4
CCOC(=O)CSc1ccc2nnc(-c3ccncc3)n2n1,0,55*,24,10,4
Cc1ccc(/C=N\NC(=O)Cc2noc3ccccc23)cc1,7,-89,-87*,-7,-7
CCc1n[n+](CC(=O)c2ccccc2)c(N)s1,52*,x,x,4,-4
COC(=O)Cc1cc(=O)oc2cc(OC)ccc12,-2,-2,-5,15,2
Cc1ccc(C)c(C(=O)COC(=O)CNS(=O)(=O)c2ccccc2)c1,-1,18,-8,10,4
CCC(C)(C)NC(=O)C(c1ccc(OC)cc1)N(Cc1ccco1)C(=O)CCC(=O)Nc1cc(C)on1 (stereo not drawn),5,10,6,-6,-6
Cc1cccc(OCC(=O)Nc2cccc(C(=O)NCC(C)C)c2)c1,-2,-85,-81*,-26,-8
